# Legend:
# tyrosinase (TYR) [1] = target: T1, tyrosinase (TYR) (Agaricus bisporus, UniProt C7FF04); experiment: ANS fluorescence assay; type: binding; settings: 6f 60 µM (533 nm at 0 µM)
# tyrosinase (TYR) [2] = target: T1, tyrosinase (TYR); experiment: CD spectroscopy of TYR secondary structure; type: binding; settings: molar ratio 1:6
# tyrosinase (TYR) [3] = target: T1, tyrosinase (TYR); experiment: Fluorescence quenching titration of TYR; type: binding
# tyrosinase (TYR) [4] = target: T1, tyrosinase (TYR); experiment: UV spectra measurement of TYR with inhibitor; type: binding
# tyrosinase (TYR) [5] = target: T1, tyrosinase (TYR); experiment: Kinetic analysis of TYR; type: biochemical; settings: Lineweaver-Burk plot
# HEK-293 cells = experiment: CCK-8 cell viability assay; type: cell-based, human; settings: in words
# Summary of the method: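 Log-phase HEK-293 cells were seeded at 1 × 10^5 cells/well and held at 37 °C for 24 h. They were then exposed for 24 h to test compound at 4, 12, 36 or 108 µM, prepared in PBS. Wells were washed twice with PBS, and medium containing 10 % CCK-8 was added. Absorbance at 450 nm was read after 2 h.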
# T1 sequence (C7FF04 1-392): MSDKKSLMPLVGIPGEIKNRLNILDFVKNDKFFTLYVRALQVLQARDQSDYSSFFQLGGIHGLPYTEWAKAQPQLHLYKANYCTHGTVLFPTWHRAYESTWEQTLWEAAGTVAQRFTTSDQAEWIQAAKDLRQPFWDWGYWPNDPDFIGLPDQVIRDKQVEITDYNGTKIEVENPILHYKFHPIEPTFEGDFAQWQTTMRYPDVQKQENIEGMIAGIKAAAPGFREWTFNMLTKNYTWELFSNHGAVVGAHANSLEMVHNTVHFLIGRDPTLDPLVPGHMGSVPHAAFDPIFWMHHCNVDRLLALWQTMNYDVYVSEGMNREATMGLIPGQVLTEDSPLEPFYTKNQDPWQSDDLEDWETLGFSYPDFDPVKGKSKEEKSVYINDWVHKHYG
compound,measurement,setting,value
CCCc1cc(=O)oc2cc(OCc3cc(=O)c(O)co3)ccc12 [Compound 6f],maximum emission wavelength of ANS-TYR fluorescence,tyrosinase (TYR) [1],500 nm
same,α-Helix content of TYR,tyrosinase (TYR) [2],32.50%
same,β-Turn content of TYR,tyrosinase (TYR) [2],17.20%
same,β-sheet content of TYR,tyrosinase (TYR) [2],17.50%
same,quenching constant Kq,tyrosinase (TYR) [3]; Stern-Volmer plot,3.95 × 10^12 L/mol S^-1
same,number of binding sites n,tyrosinase (TYR) [3]; double reciprocal equation,1.12
same,mode of action on TYR (quenching type),tyrosinase (TYR) [3]; multispectral experiments,static quenching
same,effect on the UV absorption peak of TYR at 280 nm,tyrosinase (TYR) [4],significantly reduced the absorption peak of TYR at 280 nm
same,inhibition type,tyrosinase (TYR) [5],mixed-type inhibitor
same,cytotoxicity,HEK-293 cells,low cytotoxicity

# Source: publication PMC10826612 (Food Chemistry: X, 2024)
